The values below come from publication PMC3563353 (Bioconjugate chemistry, 2012).

“Also recorded” adds a separate entry of the source.

Assay [1] relates to A375/MC1R cells. In words: In vitro MC1R probe uptake study by fluorescence microscopy, A375/MC1R cells. The format is cell-based, human. As to conditions: 10 minute pre-incubation with 2 μM NDP-α-MSH before probe. The method in brief: (§1)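 Cy5-conjugated MC1R ligand probe at 15 nM in medium, on live cells (1 × 10^4/well) grown 16 h on glass coverslips. Cells: A375/MC1R (stable hMC1R transfectant, 300 μg/ml G418) or melanotic B16F10-Luc; DMEM, 10% FBS, 37°C, 5% CO2. Imaged by fluorescence microscopy from 40 s to 15 min. For blocking, 10 min pre-incubation with 2 μM NDP-α-MSH.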

In assay [2] the test system is B16F10 cells. The assay can be described thus: In vitro MC1R probe uptake study by fluorescence microscopy, B16F10 cells. It is filed as cell-based, mouse. The method in brief: as §1
Assay [3] deals with MC4R. As to conditions: cell lines engineered to overexpress MC4R; cited from earlier work.
In assay [4] the test system is MC5R. The note with it: cell lines engineered to overexpress MC5R; cited from earlier work.
Assay [5] relates to A375/MC1R and A375 xenograft tumors. The assay can be described thus: In vivo fluorescence imaging of bilateral A375 / A375/MC1R xenograft tumors. Set-up: species or system nu/nu mice. As to conditions: p<0.05.
The subject of assay [6] is B16F10 xenograft tumors. The format is in vivo, nu/nu mice. As to conditions: 3 nmol/kg i.v., melanotic B16F10 xenograft.

Consider `CCN1C(=CC=CC=CC2=[N+](CCCCCC(=O)NCCN3C(=O)CC(SCCC(=O)NCCCC[C@H](NC(=O)CNC(=O)[C@H](Cc4c[nH]c5ccccc45)NC(=O)[C@H](CCCNC(=N)N)NC(=O)[C@@H](Cc4ccccc4)NC(=O)[C@H](Cc4c[nH]cn4)NC(=O)CCCc4ccccc4)C(N)=O)C3=O)c3ccc(S(=O)(=O)O)cc3C2(C)C)C(C)(C)c2cc(S(=O)(=O)[O-])ccc21` (stereo partly shown) [MC1RL-Cy5], for which the “binding and uptake of probe after blocking with NDP-α-MSH” value in assay [1] is recorded as “No binding or uptake; also recorded: completely blocked”. The “probe uptake by B16F10 cells after blocking with NDP-α-MSH” value in assay [2] (B16F10 cells pre-incubated with unlabeled NDP-α-MSH before probe) is “blocking of probe-uptake was also observed; also recorded: completely blocked”. Also, the “probe uptake by B16F10 cells” value in assay [2] (melanotic B16F10 cells with endogenous MC1R, 15 nM probe, 5 min time-point) was “Probe uptake was also observed; also recorded: internalization of probe into the cells”.
With “4-phenylbutyryl-His-DPhe-Arg-Trp-Gly-Lys”, the “affinity for MC4R (in words)” value in assay [3] is “high nanomolar”. Moreover, in assay [4], the “affinity for MC5R (in words)” value was “high nanomolar”.
For `CC1(C)C(=CC=C2CCCC(C=CC3=[N+](CCCCS(=O)(=O)O)c4ccc(S(=O)(=O)[O-])cc4C3(C)C)=C2Oc2ccc(S(=O)(=O)O)cc2)N(CCCCCC(=O)NCCN2C(=O)CC(SCCC(=O)NCCCC[C@H](NC(=O)CNC(=O)[C@H](Cc3c[nH]c4ccccc34)NC(=O)[C@H](CCCNC(=N)N)NC(=O)[C@@H](Cc3ccccc3)NC(=O)[C@H](Cc3c[nH]cn3)NC(=O)CCCc3ccccc3)C(N)=O)C2=O)c2ccc(S(=O)(=O)O)cc21` (stereo partly drawn) [MC1RL-800, 4-phenylbutyryl-His-DPhe-Arg-Trp-Gly-Lys(Mpr-IRDye800CW)-NH2], the “tumor uptake with co-injection of excess NDP-α-MSH peptide (in words)” value in assay [5] was “significantly blocked”. Also, the “fluorescence detection in B16F10 tumors with the Optix MX3 imaging system” value in assay [6] is given as “not detectable”.
